Source: ChEMBL document CHEMBL2396626, “Exploiting drug-resistant enzymes as tools to identify thienopyrimidinone inhibitors of human immunodeficiency virus reverse transcriptase-associated ribonuclease H” (J Med Chem, 2013)
Activity calls are given as the source filed them. The calls are words filed in the database; no cut-off is given here.

Experiments:
[1] = molecular target: Human immunodeficiency virus type 1 reverse transcriptase (Human immunodeficiency virus 1, UniProt Q72547); test: Inhibition of RNase H activity of wild type HIV-1 reverse transcriptase using 18 nucleotide 3'-fluorescein-labeled RNA/18 nucleotide 5'-dabsyl-labeled DNA hybrid as substrate after 10 mins by fluorescence spectrometric analysis
[2] = Inhibition of RNase H activity of HIV-1 reverse transcriptase p66/p51 R284A mutant using 18 nucleotide 3'-fluorescein-labeled RNA/18 nucleotide 5'-dabsyl-labeled DNA hybrid as substrate after 10 mins by fluorescence spectrometric analysis; design: species or system Human immunodeficiency virus 1
[3] = tested on: Human immunodeficiency virus 1; test: Inhibition of HIV-1 DNA-dependent DNA polymerase using DNA duplex as substrate at 50 uM after 15 mins by PAGE relative to control
[4] = molecular target: Human immunodeficiency virus type 1 reverse transcriptase (Human immunodeficiency virus 1) (UniProt Q72547); test: Binding affinity to HIV-1 reverse transcriptase p66/p51 assessed as decrease in melting temperature at 10 uM by differential scanning fluorimetric analysis in presence of Mg2+
[5] = Inhibition of RNase H activity of HIV-1 reverse transcriptase p66/p51 V276A mutant using 18 nucleotide 3'-fluorescein-labeled RNA/18 nucleotide 5'-dabsyl-labeled DNA hybrid as substrate after 10 mins by fluorescence spectrometric analysis; design: species or system Human immunodeficiency virus 1
[6] = molecular target: Human immunodeficiency virus type 1 integrase (Human immunodeficiency virus 1) (UniProt Q7ZJM1); test: Inhibition of HIV-1 integrase using DNA duplex as substrate at 50 uM preincubated for 10 mins prior to substrate addition measured after 1 hr
Human immunodeficiency virus type 1 integrase (Human immunodeficiency virus 1), sequence (Q7ZJM1 as listed by the source): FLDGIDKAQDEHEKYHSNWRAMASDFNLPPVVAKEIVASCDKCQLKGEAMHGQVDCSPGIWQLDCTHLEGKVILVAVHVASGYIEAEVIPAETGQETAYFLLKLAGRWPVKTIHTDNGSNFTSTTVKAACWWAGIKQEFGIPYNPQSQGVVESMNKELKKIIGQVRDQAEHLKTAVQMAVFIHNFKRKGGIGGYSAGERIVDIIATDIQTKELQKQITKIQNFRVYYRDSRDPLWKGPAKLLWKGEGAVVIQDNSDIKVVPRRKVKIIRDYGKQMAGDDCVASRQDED

[7] = tested on: Human immunodeficiency virus type 1 reverse transcriptase (Human immunodeficiency virus 1), Q72547 [Y181C]; test: Inhibition of HIV-1 reverse transcriptase Y181C mutant at 50 uM
[8] = Inhibition of RNase H activity of HIV-1 reverse transcriptase p66/p51 T286A mutant using 18 nucleotide 3'-fluorescein-labeled RNA/18 nucleotide 5'-dabsyl-labeled DNA hybrid as substrate after 10 mins by fluorescence spectrometric analysis; design: species or system Human immunodeficiency virus 1
[9] = Inhibition of RNase H activity of HIV-1 reverse transcriptase p66/p51 C280A mutant using 18 nucleotide 3'-fluorescein-labeled RNA/18 nucleotide 5'-dabsyl-labeled DNA hybrid as substrate after 10 mins by fluorescence spectrometric analysis; design: species or system Human immunodeficiency virus 1
[10] = tested on: Human immunodeficiency virus type 1 reverse transcriptase (Human immunodeficiency virus 1), Q72547 [K103N]; test: Inhibition of HIV-1 reverse transcriptase K103N mutant at 50 uM
[11] = tested on: CEM-SS; test: Cytotoxicity against human CEM-SS cells by XTT assay; assay type: cell-based
In short: (§1)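 Cytopathic-protection format: HIV-1 RF isolate in human T-cell line CEM-SS, with cell viability read by XTT-based assay.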

[12] = Selectivity ratio of CC50 for human CEM-SS cells to EC50 for Human immunodeficiency virus 1 RF isolate; assay type: ADME, cell-based
[13] = tested on: Human immunodeficiency virus 1; test: Antiviral activity against Human immunodeficiency virus 1 RF isolate infected in human CEM-SS cells by XTT assay; assay type: functional, organism-based; in short: as §1

Compound | IC50 [1] [nM] | IC50 [2] [nM] | IC50 [5] [nM] | IC50 [8] [nM] | IC50 [9] [nM] | also measured
Cc1sc2nc(-c3ccccn3)[nH]c(=O)c2c1C | 4200 |  |  |  |  | 
O=c1[nH]c(-c2ccc(O)c(O)c2)nc2sc3c(c12)CCCCCC3 | 260 | 280 | 110 | 290 | 230 | inhibition [3]: > 60%; ΔTm [4]: 0.5 °C; inhibition [6]: inactive; inhibition [7]: Active; inhibition [10]: Active
Cc1sc2nc(-c3cc(O)ccc3O)[nH]c(=O)c2c1C | 9300 |  |  |  |  | 
Cc1sc2nc(-c3ccc(C(=O)O)cc3)[nH]c(=O)c2c1C | 1600 |  |  |  |  | 
O=c1[nH]c(-c2ccc(O)c(O)c2)nc2sc3c(c12)CCC3 | 320 | 470 | 210 | 370 | 260 | inhibition [3]: > 60%; ΔTm [4]: 0.5 °C; inhibition [6]: inactive; inhibition [7]: Active; inhibition [10]: Active
Cc1sc2nc(-c3ccccc3)[nH]c(=O)c2c1C | 11300 |  |  |  |  | 
CCCc1c(C)sc2nc(-c3ccc(O)c(O)c3)[nH]c(=O)c12 | 490 | 800 | 560 | 570 | 370 | CC50 [11]: 11200 nM; Ratio CC50/EC50 [12]: 5.9; EC50 [13]: 1900 nM; ΔTm [4]: 0.5 °C
O=c1[nH]c(-c2cc(O)cc(O)c2)nc2sc3c(c12)CCCCC3 | 2600 |  |  |  |  | 
Cc1sc2nc(-c3cc(O)c(O)cc3O)[nH]c(=O)c2c1C | 1600 |  |  |  |  | 
Cc1sc2nc(-c3ccc(O)cc3)[nH]c(=O)c2c1C | 790 | 200 | 140 | 3700 | > 50000 | 
Cc1sc2nc(-c3cccc(C(F)(F)F)c3)[nH]c(=O)c2c1C | > 50000 |  |  |  |  | 
CCCCc1c(C)sc2nc(-c3ccc(O)c(O)c3)[nH]c(=O)c12 | 420 | 1200 | 910 | 1100 | 490 | CC50 [11]: 25400 nM; Ratio CC50/EC50 [12]: 3.2; EC50 [13]: 7900 nM; inhibition [3]: > 60%; ΔTm [4]: 0.5 °C; inhibition [6]: inactive; inhibition [7]: Active; inhibition [10]: Active
Cc1sc2nc(-c3ccc(O)c(F)c3)[nH]c(=O)c2c1C | > 50000 |  |  |  |  | 
O=C(O)c1ccc(-c2nc3sc4c(c3c(=O)[nH]2)CCCCC4)cc1 | 1900 | 950 | 460 | 32000 | > 50000 | 
Cc1sc2nc(-c3ccc([N+](=O)[O-])o3)[nH]c(=O)c2c1C | 16900 |  |  |  |  | 
Cc1sc2nc(-c3ccc(F)c(F)c3)[nH]c(=O)c2c1C | > 50000 |  |  |  |  | 
O=c1[nH]c(-c2ccc(C(F)(F)F)cc2)nc2sc3c(c12)CCCCC3 | 3100 | 540 | 530 | 7200 | 10600 | 
COc1ccc(-c2nc3sc(C)c(C)c3c(=O)[nH]2)cc1OC | 12600 |  |  |  |  | 
O=c1[nH]c(-c2ccc(O)cc2)nc2sc3c(c12)CCCCC3 | 3200 | 650 | 640 | 6600 | 15800 | 

Compound | IC50 [1] [nM] | IC50 [2] [nM] | IC50 [5] [nM] | IC50 [8] [nM] | IC50 [9] [nM] | also measured
CCCc1c(CC)sc2nc(-c3ccc(O)c(O)c3)[nH]c(=O)c12 | 590 | 1400 | 760 | 820 | 500 | CC50 [11]: 33700 nM; Ratio CC50/EC50 [12]: 3.7; EC50 [13]: 9200 nM; inhibition [3]: > 60%; ΔTm [4]: 0.5 °C; inhibition [6]: inactive; inhibition [7]: Active; inhibition [10]: Active
O=c1[nH]c(-c2cc(O)ccc2O)nc2sc3c(c12)CCCCC3 | 1700 |  |  |  |  | 
Cc1sc2nc(-c3cc(O)cc(O)c3)[nH]c(=O)c2c1C | 5200 |  |  |  |  | 
Cc1sc2nc(-c3cc(O)c(O)c(O)c3)[nH]c(=O)c2c1C | 690 |  |  |  |  | 
O=c1[nH]c(-c2ccc(O)cc2O)nc2sc3c(c12)CCCCC3 | 9300 |  |  |  |  | 
COc1cc(-c2nc3sc(C)c(C)c3c(=O)[nH]2)ccc1O | > 50000 |  |  |  |  | 
Cc1sc2nc(-c3ccc(C(F)(F)F)cc3)[nH]c(=O)c2c1C | 1300 | 230 | 310 | 7500 | > 50000 | 
Cc1sc2nc(-c3cccc([N+](=O)[O-])c3)[nH]c(=O)c2c1C | 1500 | 340 | 260 |  | > 50000 | 
O=c1[nH]c(-c2ccccc2)nc2sc3c(c12)CCCCC3 | 4100 | 1300 | 960 | 27900 | 41400 | 
COc1ccc(-c2nc3sc(C)c(C)c3c(=O)[nH]2)cc1 | 9100 |  |  |  |  | 
Cc1sc2nc(-c3cccnc3)[nH]c(=O)c2c1C | 8300 |  |  |  |  | 
O=c1[nH]c(-c2ccc(O)c(O)c2)nc2sc3c(c12)CCCC3 | 370 | 920 | 410 | 460 | 290 | inhibition [3]: > 60%; ΔTm [4]: 0.5 °C; inhibition [6]: inactive; inhibition [7]: Active; inhibition [10]: Active
Cc1sc2nc(-c3cccc(O)c3)[nH]c(=O)c2c1C | > 50000 |  |  |  |  | 
O=c1[nH]c(-c2cccc(O)c2O)nc2sc3c(c12)CCCCC3 | 1800 | 2900 | 2800 | 3600 | 1600 | CC50 [11]: 9800 nM; Ratio CC50/EC50 [12]: 3.6; EC50 [13]: 2700 nM; ΔTm [4]: 0.5 °C
Cc1sc2nc(-c3ccc(Cl)c([N+](=O)[O-])c3)[nH]c(=O)c2c1C | 12000 |  |  |  |  | 
Cc1sc2nc(-c3cc(C(F)(F)F)cc(C(F)(F)F)c3)[nH]c(=O)c2c1C | > 50000 |  |  |  |  | 
Cc1sc2nc(-c3ccc([N+](=O)[O-])cc3)[nH]c(=O)c2c1C |  |  |  |  |  | ΔTm [4]: 0.5 °C
Cc1sc2nc(-c3cc4ccccc4[nH]3)[nH]c(=O)c2c1C | 480 | 120 | 160 | 960 | > 50000 | 
CCCc1c(C)sc2nc(-c3cccc(O)c3O)[nH]c(=O)c12 | 1700 | 3500 | 4100 | 5700 | 2900 | CC50 [11]: 12400 nM; Ratio CC50/EC50 [12]: 4; EC50 [13]: 3100 nM; ΔTm [4]: 0.5 °C; inhibition [6]: inactive
